Test results as given in ChEMBL document CHEMBL1131139, “Synthesis and antibacterial activity of ketolides (6-O-methyl-3-oxoerythromycin derivatives): a new class of antibacterials highly potent against macrolide-resistant and -susceptible respiratory pathogens” (1998).
Converted amounts (≈) assume the structure as drawn. Each block holds one compound with its values, some of them ahead of it.

Legend:
Assay type in all cases: functional
[1] = test system: Haemophilus; experiment: In vitro inhibitory activity against Haemophilus AmpS (43)
[2] = test system: Mus musculus; experiment: In Vivo evaluation for its effective dose against Haemophilus influenzae (351GR1)
In short: (§1)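 Male Charles River CD1 mice, 20-22 g, 10 per dose group, infected intraperitoneally with 0.5 mL diluted overnight broth culture (physiological buffer or 5% hog mucine) at 10-100 times the minimal lethal dose. Compound suspended in carboxymethylcellulose, 0.5 mL given orally immediately and 4 h postinfection. Survival followed 8-10 days; ED50 (unitary dose protecting 50% from death) by Litchfield-Wilcoxon probit method.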

[3] = test system: Haemophilus; experiment: In vitro inhibitory activity against Haemophilus AmpR (37)
[4] = test system: Mus musculus; experiment: In Vivo evaluation for its effective dose against Haemophilus influenzae (351TO19 AmpR beta (-)); in short: as §1
[5] = test system: Mus musculus; experiment: In Vivo evaluation for its effective dose against Haemophilus influenzae (351RD7 AmpR beta (+)); in short: as §1
[6] = test system: Mus musculus; experiment: In Vivo evaluation for its effective dose against Streptococcus pneumoniae (030Cr29 EryRc); in short: as §1
[7] = test system: Streptococcus sp.; experiment: In vitro inhibitory activity against Streptococci EryRi (98)
[8] = test system: Staphylococcus sp.; experiment: In vitro inhibitory activity against Staphylococci EryRc (23)
[9] = test system: Staphylococcus epidermidis; experiment: In vitro inhibitory activity against Staphylococcus epidermidis (EryRi 012GO11i)
In short: (§2)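 Two-fold agar dilution on Mueller-Hinton agar (pH 7.4). Inoculum from overnight plate cultures suspended in Mueller-Hinton broth, adjusted to 10^9 CFU/mL, diluted 1:200 and spotted by multipoint inoculator at about 10^4 CFU/spot. Plates incubated 37 °C for 20 h. MIC taken as lowest concentration with no visible growth.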

[10] = test system: Mus musculus; experiment: In Vivo evaluation for its effective dose against Staphylococcus aureus (011GO25 EryRi.; in short: as §1
[11] = test system: Streptococcus pneumoniae; experiment: In vitro inhibitory activity against Streptococcus pneumoniae (032UC1); in short: as §2
[12] = test system: Enterococcus; experiment: In vitro inhibitory activity against enterococci EryRc (13)
[13] = test system: Streptococcus pyogenes; experiment: In vitro inhibitory activity against Streptococcus pyogenes (02A1UC1); in short: as §2
[14] = test system: Mus musculus; experiment: In Vivo evaluation for its effective dose against Streptococcus pneumoniae (030RO1 EryRi); in short: as §1
[15] = test system: Streptococcus sp.; experiment: In vitro inhibitory activity against Streptococci EryR (27)
[16] = test system: Staphylococcus aureus; experiment: In vitro inhibitory activity against Staphylococcus aureus (EryRc 011CB20); in short: as §2
[17] = test system: Enterococcus; experiment: In vitro inhibitory activity against enterococci EryRi (19)
[18] = test system: Staphylococcus sp.; experiment: In vitro inhibitory activity against Staphylococci EryRi (65)
[19] = In vitro inhibitory activity against Pneumococci PenR (65)
[20] = test system: Mus musculus; experiment: In Vivo evaluation for its effective dose against Staphylococcus aureus (011UC4).; in short: as §1
[21] = test system: Mus musculus; experiment: In Vivo evaluation for its effective dose against Streptococcus pneumoniae (030SJ6 EryRc); in short: as §1
[22] = test system: Haemophilus influenzae; experiment: In vitro inhibitory activity against Haemophilus influenzae (351CB12); in short: as §2
[23] = test system: Mus musculus; experiment: In Vivo evaluation for its effective dose against Streptococcus pneumoniae (032UC1); in short: as §1
[24] = test system: Escherichia coli; experiment: In vitro inhibitory activity against Escherichia coli (250 UC5); in short: as §2
[25] = test system: Streptococcus pneumoniae; experiment: In vitro inhibitory activity against Streptococcus pneumoniae (EryRc 030SJ1); in short: as §2
[26] = test system: Haemophilus influenzae; experiment: In vitro inhibitory activity against Haemophilus influenzae (351HT3); in short: as §2
[27] = In vitro inhibitory activity against Pneumococci EryRc (34)
[28] = test system: Mus musculus; experiment: In Vivo evaluation for its effective dose against Streptococcus pneumoniae (030SJ1 EryRc); in short: as §1
[29] = test system: Mus musculus; experiment: In Vivo evaluation for its effective dose against Streptococcus pneumoniae (030MV2 EryRc); in short: as §1
[30] = test system: Streptococcus pneumoniae; experiment: In vitro inhibitory activity against Streptococcus pneumoniae (EryRi 030SJ5i); in short: as §2
[31] = test system: Staphylococcus aureus; experiment: In vitro inhibitory activity against Staphylococcus aureus (EryRi 011GO25i); in short: as §2
[32] = test system: Staphylococcus aureus; experiment: In vitro inhibitory activity against Staphylococcus aureus (011UC4); in short: as §2
[33] = test system: Mus musculus; experiment: In Vivo evaluation for its effective dose against Streptococcus pyogenes (02A1UC1); in short: as §1
[34] = test system: Staphylococcus sp.; experiment: In vitro inhibitory activity against Staphylococci Staphylococci EryRc (23)

MIC50 [1]: 0.3 µg/mL (≈ 0.859 µM)
MIC90 [1]: 0.6 µg/mL (≈ 1.72 µM)
MIC50 [3]: 1.2 µg/mL (≈ 3.43 µM)
MIC90 [3]: 1 µg/mL (≈ 2.86 µM)
Structure (SMILES): CC1(C)S[C@@H]2[C@H](NC(=O)[C@H](N)c3ccccc3)C(=O)N2[C@H]1C(=O)O [AMPICILLIN]
ED50 [2]: 5.5 mg/kg
ED50 [4]: 39 mg/kg
ED50 [5]: > 600 mg/kg

MIC50 [7]: 20 µg/mL (≈ 27.3 µM)
MIC90 [7]: 40 µg/mL (≈ 54.5 µM)
MIC50 [8]: 40 µg/mL (≈ 54.5 µM)
MIC90 [8]: 40 µg/mL (≈ 54.5 µM)
MIC [9]: 40 µg/mL (≈ 54.5 µM)
MIC50 [1]: 1.2 µg/mL (≈ 1.64 µM)
MIC90 [1]: 5 µg/mL (≈ 6.81 µM)
MIC [11]: 0.08 µg/mL (≈ 0.109 µM)
MIC50 [12]: 40 µg/mL (≈ 54.5 µM)
MIC90 [12]: 40 µg/mL (≈ 54.5 µM)
MIC [13]: 0.08 µg/mL (≈ 0.109 µM)
MIC50 [15]: 5 µg/mL (≈ 6.81 µM)
MIC90 [15]: 40 µg/mL (≈ 54.5 µM)
MIC [16]: 40 µg/mL (≈ 54.5 µM)
MIC50 [17]: 2.5 µg/mL (≈ 3.41 µM)
MIC90 [17]: 10 µg/mL (≈ 13.6 µM)
MIC50 [18]: 40 µg/mL (≈ 54.5 µM)
MIC90 [18]: 40 µg/mL (≈ 54.5 µM)
MIC50 [19]: 0.6 µg/mL (≈ 0.818 µM)
MIC90 [19]: 40 µg/mL (≈ 54.5 µM)
MIC [22]: 2.5 µg/mL (≈ 3.41 µM)
MIC50 [3]: 1.2 µg/mL (≈ 1.64 µM)
MIC90 [3]: 10 µg/mL (≈ 13.6 µM)
MIC [24]: 40 µg/mL (≈ 54.5 µM)
MIC [25]: 40 µg/mL (≈ 54.5 µM)
MIC [26]: 2.5 µg/mL (≈ 3.41 µM)
MIC50 [27]: 40 µg/mL (≈ 54.5 µM)
MIC90 [27]: 40 µg/mL (≈ 54.5 µM)
MIC [30]: 40 µg/mL (≈ 54.5 µM)
MIC [31]: 40 µg/mL (≈ 54.5 µM)
MIC [32]: 0.3 µg/mL (≈ 0.409 µM)
Structure (SMILES): CC[C@H]1OC(=O)[C@H](C)[C@@H](O[C@H]2C[C@@](C)(OC)[C@@H](O)[C@H](C)O2)[C@H](C)[C@@H](O[C@@H]2O[C@H](C)C[C@H](N(C)C)[C@H]2O)[C@](C)(O)C[C@@H](C)C(=O)[C@H](C)[C@@H](O)[C@]1(C)O [ERYTHROMYCIN]
ED50 [6]: > 100 mg/kg
ED50 [10]: > 100 mg/kg
ED50 [14]: > 100 mg/kg
ED50 [2]: 346 mg/kg
ED50 [20]: 57 mg/kg
ED50 [21]: > 100 mg/kg
ED50 [23]: 18.3 mg/kg
ED50 [4]: 442 mg/kg
ED50 [28]: > 100 mg/kg
ED50 [29]: > 100 mg/kg
ED50 [5]: 326 mg/kg
ED50 [33]: 300 mg/kg

MIC50 [7]: 5 µg/mL (≈ 6.04 µM)
MIC90 [7]: 40 µg/mL (≈ 48.3 µM)
MIC50 [1]: 5 µg/mL (≈ 6.04 µM)
MIC90 [1]: 20 µg/mL (≈ 24.2 µM)
MIC50 [12]: 40 µg/mL (≈ 48.3 µM)
MIC90 [12]: 40 µg/mL (≈ 48.3 µM)
MIC50 [15]: 5 µg/mL (≈ 6.04 µM)
MIC90 [15]: 40 µg/mL (≈ 48.3 µM)
MIC50 [17]: 1.2 µg/mL (≈ 1.45 µM)
MIC90 [17]: 1.2 µg/mL (≈ 1.45 µM)
MIC50 [18]: 1.2 µg/mL (≈ 1.45 µM)
MIC90 [18]: 2.5 µg/mL (≈ 3.02 µM)
MIC50 [19]: 0.3 µg/mL (≈ 0.362 µM)
MIC90 [19]: 40 µg/mL (≈ 48.3 µM)
MIC50 [3]: 5 µg/mL (≈ 6.04 µM)
MIC90 [3]: 20 µg/mL (≈ 24.2 µM)
MIC50 [27]: 20 µg/mL (≈ 24.2 µM)
MIC90 [27]: 40 µg/mL (≈ 48.3 µM)
MIC50 [34]: 40 µg/mL (≈ 48.3 µM)
MIC90 [34]: 40 µg/mL (≈ 48.3 µM)
Structure (SMILES): CO[C@@H]1[C@@H](OC2OC(C)C(OC3CC(C)(O)C(OC(=O)CC(C)C)C(C)O3)C(N(C)C)C2O)[C@@H](CC=O)C[C@@H](C)[C@@H](O)/C=C/C=C/C[C@@H](C)OC(=O)C[C@H]1OC(C)=O (some centres undefined)
ED50 [6]: > 100 mg/kg
ED50 [10]: > 100 mg/kg
ED50 [14]: > 100 mg/kg
ED50 [21]: > 100 mg/kg
ED50 [28]: > 100 mg/kg
ED50 [29]: > 100 mg/kg

MIC [9]: 20 µg/mL (≈ 29.7 µM)
MIC [11]: 0.15 µg/mL (≈ 0.223 µM)
MIC [13]: 0.01 µg/mL (≈ 0.0148 µM)
MIC [16]: 40 µg/mL (≈ 59.4 µM)
MIC [22]: 20 µg/mL (≈ 29.7 µM)
MIC [24]: 40 µg/mL (≈ 59.4 µM)
MIC [25]: 2.5 µg/mL (≈ 3.71 µM)
MIC [26]: 20 µg/mL (≈ 29.7 µM)
MIC [30]: 0.15 µg/mL (≈ 0.223 µM)
MIC [31]: 1.2 µg/mL (≈ 1.78 µM)
MIC [32]: 0.08 µg/mL (≈ 0.119 µM)
Structure (SMILES): CC[C@H]1OC(=O)[C@H](C)C(=O)[C@H](C)[C@@H](O[C@@H]2O[C@H](C)C[C@H](N(C)C)[C@H]2O)[C@](C)(OC)C[C@@H](C)/C(=N\OCCN(C)C)[C@H](C)[C@@H](O)[C@]1(C)O

MIC [9]: 0.3 µg/mL (≈ 0.439 µM)
MIC [11]: 2.5 µg/mL (≈ 3.66 µM)
MIC [13]: 0.08 µg/mL (≈ 0.117 µM)
MIC [16]: 40 µg/mL (≈ 58.5 µM)
MIC [22]: 10 µg/mL (≈ 14.6 µM)
MIC [24]: 40 µg/mL (≈ 58.5 µM)
MIC [25]: 5 µg/mL (≈ 7.31 µM)
MIC [26]: 20 µg/mL (≈ 29.2 µM)
MIC [30]: 40 µg/mL (≈ 58.5 µM)
MIC [31]: 5 µg/mL (≈ 7.31 µM)
MIC [32]: 0.3 µg/mL (≈ 0.439 µM)
Structure (SMILES): C#CCNCCO/N=C1\[C@H](C)C[C@@](C)(OC)[C@H](O[C@@H]2O[C@H](C)C[C@H](N(C)C)[C@H]2O)[C@@H](C)C(=O)[C@@H](C)C(=O)O[C@H](CC)[C@@](C)(O)[C@H](O)[C@H]1C

MIC [9]: 2.5 µg/mL (≈ 3.64 µM)
MIC [11]: 0.3 µg/mL (≈ 0.437 µM)
MIC [13]: 0.3 µg/mL (≈ 0.437 µM)
MIC [16]: 40 µg/mL (≈ 58.3 µM)
MIC [22]: 2.5 µg/mL (≈ 3.64 µM)
MIC [24]: 40 µg/mL (≈ 58.3 µM)
MIC [25]: 40 µg/mL (≈ 58.3 µM)
MIC [26]: 20 µg/mL (≈ 29.2 µM)
MIC [30]: 0.08 µg/mL (≈ 0.117 µM)
MIC [31]: 5 µg/mL (≈ 7.29 µM)
MIC [32]: 1.2 µg/mL (≈ 1.75 µM)
Structure (SMILES): CC[C@H]1OC(=O)[C@H](C)C(=O)[C@H](C)[C@@H](O[C@@H]2O[C@H](C)C[C@H](N(C)C)[C@H]2O)[C@](C)(OC)C[C@@H](C)/C(=N\O[C@H]2CCCNC2)[C@H](C)[C@@H](O)[C@]1(C)O
